# Experiments:
# Format in all cases: functional
# NCI-H292 [1] = assay: Cytotoxicity against human NCI-H292 cells at 1.25 ug/mL after 72 hrs by MTT assay; conditions: NCI-H292, 72 h, read-out: GI
# Summary of the method: (§1)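 MTT antiproliferative assay. Cells were diluted to 10⁵ cells/mL in 96-well plates and preincubated for 24 h at 37 °C in humid 5% CO₂. Compounds or vincristine (reference) were then added. Formazan was dissolved and OD read at 540 nm, compared with medium-only control cells. Run in triplicate.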
# Staphylococcus [2] = assay: Antimicrobial activity against coagulase-negative Staphylococcus H.A.M. 278 isolate after 20 hrs by twofold serial dilution technique; conditions: H.A.M. 278, 20 h
# Summary of the method: (§2)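 MIC was determined by twofold serial dilution. Bacteria were tested in plates at 10⁵ CFU/plate and read after 20 h. C. albicans was tested in tubes at 10³ CFU/tube and read after 48 h. All incubations were at 35 °C. Medium plus DMSO served as the negative control.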
# NCI-H292 [3] = assay: Cytotoxicity against human NCI-H292 cells at 10 ug/mL after 72 hrs by MTT assay; conditions: NCI-H292, 72 h, read-out: GI; summary of the method: as §1
# HEp-2 [4] = assay: Cytotoxicity against human Hep2 cells at 2.5 ug/mL after 72 hrs by MTT assay; conditions: HEp-2, 72 h, read-out: GI; summary of the method: as §1
# NCI-H292 [5] = assay: Cytotoxicity against human NCI-H292 cells at 5 ug/mL after 72 hrs by MTT assay; conditions: NCI-H292, 72 h, read-out: GI; summary of the method: as §1
# Staphylococcus [6] = assay: Antimicrobial activity against coagulase-negative Staphylococcus H.A.M. 338 isolate after 20 hrs by twofold serial dilution technique; conditions: H.A.M. 338, 20 h; summary of the method: as §2
# [7] = test system: Mycolicibacterium smegmatis; assay: Antimicrobial activity against Mycobacterium smegmatis UFPEDA 71 after 20 hrs by twofold serial dilution technique; conditions: UFPEDA 71, 20 h; summary of the method: as §2
# Staphylococcus aureus [8] = assay: Antimicrobial activity against Staphylococcus aureus UFPEDA 01 after 20 hrs by twofold serial dilution technique; conditions: UFPEDA 01, 20 h
# Summary of the method: (§3)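 Twofold serial dilution MIC in agar plates against Gram-positive strains and multidrug-resistant clinical isolates. Inoculum applied was 10⁵ CFU/plate. Plates with culture medium plus DMSO served as negative control. MIC was read after incubation at 35 °C for 20 h.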
# Escherichia coli = assay: Antimicrobial activity against Escherichia coli UFPEDA 224 at 300 ug/disk after 24 hrs by disk diffusion method; conditions: UFPEDA 224, 24 h, read-out: IZ
# Summary of the method: (§4)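 Preliminary screen by disk diffusion. Paper disks (6 mm) holding 300 µg of compound were placed on agar plates inoculated with a standardized microbial suspension. DMSO-only disks served as negative controls. A mean inhibition zone below 7 mm was scored as no sensitivity. Values are means, n = 3.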
# Enterococcus faecalis [9] = assay: Antimicrobial activity against Enterococcus faecalis UFPEDA 138 after 20 hrs by twofold serial dilution technique; conditions: UFPEDA 138, 20 h; summary of the method: as §2
# Micrococcus luteus [10] = assay: Antimicrobial activity against Micrococcus luteus UFPEDA 06 after 20 hrs by twofold serial dilution technique; conditions: UFPEDA 06, 20 h; summary of the method: as §2
# Staphylococcus aureus [11] = assay: Antimicrobial activity against multidrug-resistant Staphylococcus aureus H.C. 21141 isolate after 20 hrs by twofold serial dilution technique; conditions: H.C. 21141, 20 h; summary of the method: as §3
# HEp-2 [12] = assay: Cytotoxicity against human Hep2 cells at 5 ug/mL after 72 hrs by MTT assay; conditions: HEp-2, 72 h, read-out: GI; summary of the method: as §1
# Serratia marcescens = assay: Antimicrobial activity against Serratia marcescens UFPEDA 398 at 300 ug/disk after 24 hrs by disk diffusion method; conditions: UFPEDA 398, 24 h, read-out: IZ; summary of the method: as §4
# Bacillus subtilis [13] = assay: Antimicrobial activity against Bacillus subtilis UFPEDA 16 after 20 hrs by twofold serial dilution technique; conditions: UFPEDA 16, 20 h; summary of the method: as §2
# [14] = test system: Mycolicibacterium smegmatis; assay: Antimicrobial activity against Mycobacterium smegmatis UFPEDA 71 at 300 ug/disk after 24 hrs by disk diffusion method; conditions: UFPEDA 71, 24 h, read-out: IZ; summary of the method: as §4
# Micrococcus luteus [15] = assay: Antimicrobial activity against Micrococcus luteus UFPEDA 06 at 300 ug/disk after 24 hrs by disk diffusion method; conditions: UFPEDA 06, 24 h, read-out: IZ; summary of the method: as §4
# Candida albicans [16] = assay: Antimicrobial activity against Candida albicans UFPEDA 1007 at 300 ug/disk after 48 hrs by disk diffusion method; conditions: UFPEDA 1007, 48 h, read-out: IZ; summary of the method: as §4
# Staphylococcus aureus [17] = assay: Antimicrobial activity against Staphylococcus aureus UFPEDA 01 at 300 ug/disk after 24 hrs by disk diffusion method; conditions: UFPEDA 01, 24 h, read-out: IZ; summary of the method: as §4
# HEp-2 [18] = assay: Cytotoxicity against human Hep2 cells at 10 ug/mL after 72 hrs by MTT assay; conditions: HEp-2, 72 h, read-out: GI; summary of the method: as §1
# Staphylococcus aureus [19] = assay: Antimicrobial activity against multidrug-resistant Staphylococcus aureus H.C. 20489 isolate after 20 hrs by twofold serial dilution technique; conditions: H.C. 20489, 20 h; summary of the method: as §3
# Enterococcus faecalis [20] = assay: Antimicrobial activity against multidrug-resistant Enterococcus faecalis H.C. 21944 isolate after 20 hrs by twofold serial dilution technique; conditions: H.C. 21944, 20 h; summary of the method: as §3
# Staphylococcus aureus [21] = assay: Antimicrobial activity against multidrug-resistant Staphylococcus aureus H.C. 21036 isolate after 20 hrs by twofold serial dilution technique; conditions: H.C. 21036, 20 h; summary of the method: as §3
# Pseudomonas aeruginosa = assay: Antimicrobial activity against Pseudomonas aeruginosa UFPEDA 39 at 300 ug/disk after 24 hrs by disk diffusion method; conditions: UFPEDA 39, 24 h, read-out: IZ; summary of the method: as §4
# Candida albicans [22] = assay: Antimicrobial activity against Candida albicans UFPEDA 1007 after 48 hrs by twofold serial dilution technique; conditions: UFPEDA 1007, 48 h; summary of the method: as §2
# Enterococcus faecalis [23] = assay: Antimicrobial activity against multidrug-resistant Enterococcus faecalis H.C. 24708 isolate after 20 hrs by twofold serial dilution technique; conditions: H.C. 24708, 20 h; summary of the method: as §3
# HEp-2 [24] = assay: Cytotoxicity against human Hep2 cells at 1.25 ug/mL after 72 hrs by MTT assay; conditions: HEp-2, 72 h, read-out: GI; summary of the method: as §1
# Bacillus subtilis [25] = assay: Antimicrobial activity against Bacillus subtilis UFPEDA 16 at 300 ug/disk after 24 hrs by disk diffusion method; conditions: UFPEDA 16, 24 h, read-out: IZ; summary of the method: as §4
# Enterococcus faecalis [26] = assay: Antimicrobial activity against multidrug-resistant Enterococcus faecalis H.C. 21752 isolate after 20 hrs by twofold serial dilution technique; conditions: H.C. 21752, 20 h; summary of the method: as §3
# Staphylococcus aureus [27] = assay: Antimicrobial activity against multidrug-resistant Staphylococcus aureus H.C. 20981 isolate after 20 hrs by twofold serial dilution technique; conditions: H.C. 20981, 20 h; summary of the method: as §3
# Enterococcus faecalis [28] = assay: Antimicrobial activity against Enterococcus faecalis UFPEDA 138 at 300 ug/disk after 24 hrs by disk diffusion method; conditions: UFPEDA 138, 24 h, read-out: IZ; summary of the method: as §4
# Staphylococcus aureus [29] = assay: Antimicrobial activity against multidrug-resistant Staphylococcus aureus H.C. 20905 isolate after 20 hrs by twofold serial dilution technique; conditions: H.C. 20905, 20 h; summary of the method: as §3
# Staphylococcus aureus [30] = assay: Antimicrobial activity against multidrug-resistant Staphylococcus aureus H.C. 20794 isolate after 20 hrs by twofold serial dilution technique; conditions: H.C. 20794, 20 h; summary of the method: as §3
# Enterococcus faecalis [31] = assay: Antimicrobial activity against multidrug-resistant Enterococcus faecalis H.C. 24962 isolate after 20 hrs by twofold serial dilution technique; conditions: H.C. 24962, 20 h; summary of the method: as §3
# NCI-H292 [32] = assay: Cytotoxicity against human NCI-H292 cells at 2.5 ug/mL after 72 hrs by MTT assay; conditions: NCI-H292, 72 h, read-out: GI; summary of the method: as §1
Compound,inhibition of growth at 1.25 µg/mL (NCI-H292 [1]),MIC (Staphylococcus [2]),inhibition of growth at 10 µg/mL (NCI-H292 [3]),inhibition of growth at 2.5 µg/mL (HEp-2 [4]),inhibition of growth at 5 µg/mL (NCI-H292 [5]),MIC (Staphylococcus [6]),MIC [7],MIC (Staphylococcus aureus [8]),zone of inhibition at 300 µg/disc (Escherichia coli),MIC (Enterococcus faecalis [9]),MIC (Micrococcus luteus [10]),MIC (Staphylococcus aureus [11]),inhibition of growth at 5 µg/mL (HEp-2 [12]),zone of inhibition at 300 µg/disc (Serratia marcescens),MIC (Bacillus subtilis [13]),zone of inhibition at 300 µg/disc [14],zone of inhibition at 300 µg/disc (Micrococcus luteus [15]),zone of inhibition at 300 µg/disc (Candida albicans [16]),zone of inhibition at 300 µg/disc (Staphylococcus aureus [17]),inhibition of growth at 10 µg/mL (HEp-2 [18]),further results
O=C1NC(=S)/C(=C/c2ccc(Cl)c(Cl)c2)S1,9.18%,4 µg/mL,43.3%,5.03%,35.8%,2 µg/mL,32 µg/mL,4 µg/mL,< 7 mm,8 µg/mL,4 µg/mL,2 µg/mL,11%,< 7 mm,4 µg/mL,20 mm,27 mm,14 mm,25 mm,16.4%,MIC (Staphylococcus aureus [19]): 2 µg/mL; MIC (Enterococcus faecalis [20]): 4 µg/mL; MIC (Staphylococcus aureus [21]): 4 µg/mL; zone of inhibition at 300 µg/disc (Pseudomonas aeruginosa): < 7 mm; MIC (Candida albicans [22]): 32 µg/mL; MIC (Enterococcus faecalis [23]): 16 µg/mL; inhibition of growth at 1.25 µg/mL (HEp-2 [24]): -5.45%; zone of inhibition at 300 µg/disc (Bacillus subtilis [25]): 27 mm; MIC (Enterococcus faecalis [26]): 8 µg/mL; MIC (Staphylococcus aureus [27]): 2 µg/mL; zone of inhibition at 300 µg/disc (Enterococcus faecalis [28]): 20 mm; MIC (Staphylococcus aureus [29]): 4 µg/mL; MIC (Staphylococcus aureus [30]): 2 µg/mL; MIC (Enterococcus faecalis [31]): 16 µg/mL; inhibition of growth at 2.5 µg/mL (NCI-H292 [32]): 19.4%
O=C1NC(=S)/C(=C/c2c(Cl)cccc2Cl)S1,4.36%,4 µg/mL,32.8%,-4.24%,10.3%,4 µg/mL,4 µg/mL,4 µg/mL,< 7 mm,16 µg/mL,16 µg/mL,8 µg/mL,-2.39%,< 7 mm,8 µg/mL,17 mm,18 mm,15 mm,20 mm,8.73%,MIC (Staphylococcus aureus [19]): 4 µg/mL; MIC (Enterococcus faecalis [20]): 8 µg/mL; MIC (Staphylococcus aureus [21]): 8 µg/mL; zone of inhibition at 300 µg/disc (Pseudomonas aeruginosa): < 7 mm; MIC (Candida albicans [22]): 32 µg/mL; MIC (Enterococcus faecalis [23]): 16 µg/mL; inhibition of growth at 1.25 µg/mL (HEp-2 [24]): -9.16%; zone of inhibition at 300 µg/disc (Bacillus subtilis [25]): 20 mm; MIC (Enterococcus faecalis [26]): 8 µg/mL; MIC (Staphylococcus aureus [27]): 8 µg/mL; zone of inhibition at 300 µg/disc (Enterococcus faecalis [28]): < 7 mm; MIC (Staphylococcus aureus [29]): 4 µg/mL; MIC (Staphylococcus aureus [30]): 4 µg/mL; MIC (Enterococcus faecalis [31]): 16 µg/mL; inhibition of growth at 2.5 µg/mL (NCI-H292 [32]): 7.7%
